Source: PMC4235313 (Chemistry (Weinheim an Der Bergstrasse, Germany), 2013)

Biological target: T1, S. aureus PBP2 (Staphylococcus aureus, UniProt Q9R744)
T1 sequence (Q9R744 1-727): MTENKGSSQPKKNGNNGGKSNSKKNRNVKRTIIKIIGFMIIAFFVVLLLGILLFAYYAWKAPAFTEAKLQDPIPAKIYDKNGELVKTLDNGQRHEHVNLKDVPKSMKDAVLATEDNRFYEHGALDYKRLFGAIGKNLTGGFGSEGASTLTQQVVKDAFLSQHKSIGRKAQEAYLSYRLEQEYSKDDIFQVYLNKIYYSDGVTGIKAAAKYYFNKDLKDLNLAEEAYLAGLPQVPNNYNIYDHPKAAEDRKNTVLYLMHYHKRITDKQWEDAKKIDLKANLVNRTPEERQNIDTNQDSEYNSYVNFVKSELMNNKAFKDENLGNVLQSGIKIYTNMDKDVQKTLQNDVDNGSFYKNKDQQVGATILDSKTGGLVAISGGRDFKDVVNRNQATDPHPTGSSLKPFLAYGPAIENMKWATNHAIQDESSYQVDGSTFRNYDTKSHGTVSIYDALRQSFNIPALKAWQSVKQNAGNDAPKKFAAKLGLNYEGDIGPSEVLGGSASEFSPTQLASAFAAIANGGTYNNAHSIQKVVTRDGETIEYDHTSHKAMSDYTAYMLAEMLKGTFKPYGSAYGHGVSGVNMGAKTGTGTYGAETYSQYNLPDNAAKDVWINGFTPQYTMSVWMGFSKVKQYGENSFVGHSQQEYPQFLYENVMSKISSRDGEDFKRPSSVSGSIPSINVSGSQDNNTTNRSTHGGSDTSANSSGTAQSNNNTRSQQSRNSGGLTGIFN
Assay type: biochemical, Staphylococcus aureus RN4220
Conditions: for suppression of the peptidoglycan polymerization (in words): susceptible (normal lipid II analogue) and resistant (depsi-lipid II analogue) models of the PBP2 reaction, Figure 6
Procedure, shortened: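 N-terminal His6 S. aureus PBP2 (gene from RN4220 genomic DNA), expressed in E. coli BL21(DE3)pLysS, Ni-NTA and gel-filtration purified; 30 μg/mL in 50 mM HEPES pH 7.0, 18 mM MnCl2, 10% DMSO. Test compound series started with 4 μM [14C]-C35-lipid II or [14C]-C35-depsi-lipid II analogue, 30 °C, 4 min; SDS stop; cellulose TLC; phosphorimaging of polymerised product.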

Row | Molecule | IC50 [nM] | suppression of the peptidoglycan polymerization (in words)
1 | CN[C@H](CC(C)C)C(=O)N[C@H]1C(=O)N[C@@H](CC(N)=O)C(=O)N[C@H]2C(=O)N[C@H]3C(=O)N[C@H](C(=O)N[C@H](C(=O)O)c4cc(O)cc(O)c4-c4cc3ccc4O)[C@H](O)c3ccc(c(Cl)c3)Oc3cc2cc(c3O[C@@H]2O[C@H](CO)[C@@H](O)[C@H](O)[C@H]2O[C@H]2C[C@](C)(N)[C@H](O)[C@H](C)O2)Oc2ccc(cc2Cl)[C@H]1O [vancomycin] | 1520 | suppressed the peptidoglycan polymerization only when normal lipid II analogue was used
2 | moenomycin | – | suppressed the peptidoglycan polymerization regardless of the use of normal or depsi-lipid II analogues
